Reference: ChEMBL document CHEMBL5661977, “BI 6727, a Polo-like kinase inhibitor with improved pharmacokinetic profile and broad antitumor activity” (Clin Cancer Res, 2009)
The source made the active and inactive calls. No cut-off for these calls is given here.

How the values were obtained:
[1] = Clearance in Wistar rat at 10 mg/kg, iv by HPLC-MS/MS analysis; type: ADME, organism-based; conditions: in vivo
Summary of the method: (§1)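 Male Wistar Crl:WI (Han) rats, n = 4, given a single 5-min i.v. infusion. BI 6727 measured in EDTA plasma at various times after the infusion started, by HPLC-MS/MS with internal standard. Parameters came from noncompartmental analysis. Terminal half-life was taken from the last two time points after i.v. dosing.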

NCI-H460 [2] = test: Antimitotic activity against human NCI-H460 cells assessed as accumulation of monopolar spindles at 100 nmol/L incubated for 24 hrs by immunofluorescence analysis; type: functional, cell-based
Summary of the method: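 NCI-H460 cells on chamber slides were treated next day for 24 h with inhibitor or 0.1% DMSO vehicle. They were fixed and permeabilized with 4% formaldehyde/Triton X-100 for 5 min at RT, then stained with anti-tubulin and anti-phospho-Ser10 histone H3 (1:500 in PBS/2% BSA) plus DAPI 0.05 µg/mL. Imaged by fluorescence microscopy.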

NCI-H460 [3] = test: Antimitotic activity against human NCI-H460 cells assessed as G2-M arrest with apoptosis at 100 nmol/L incubated for 24 hrs by PI staining based flow cytometric analysis; type: functional, cell-based
Summary of the method: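 Log-phase NCI-H460 cells were treated with 0.1% DMSO or inhibitor (dose series for 24 h; 100 nmol/L time course at 0, 24, 48, 72 h). Cells were fixed in 80% ethanol, permeabilized with 0.25% Triton X-100 for 5 min, then given 0.1% RNase plus 10 µg/mL propidium iodide for 20 min at RT. DNA content was read by flow cytometry.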

NCI-H460 [4] = test: Induction of apoptosis in human NCI-H460 cells assessed as conversion of cleaved PRAP protein to fragment at 100 nmol/L incubated for 48 hrs by westernblot analysis; type: functional, cell-based
Summary of the method: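 Exponentially growing NCI-H460 cells treated with compound or DMSO control for 24 or 48 h, then harvested. Cleaved PARP fragment detected by Western blot.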

[5] = Half life in Wistar rat at 10 mg/kg, iv by HPLC-MS/MS analysis; type: ADME, organism-based; conditions: in vivo; summary of the method: as §1
[6] = Cmax in BomTac:NMRI-Foxn1nu mouse at 35 mg/kg, iv by HPLC-MS/MS analysis; type: ADME, organism-based; conditions: in vivo
Summary of the method: (§2)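 Female nude mice, n = 3, single i.v. dose (vehicle 0.1 N HCl diluted with 0.9% NaCl, 10 mL/kg). BI 6727 measured in EDTA plasma at several times by HPLC-MS/MS with internal standard. Parameters came from noncompartmental analysis. Terminal half-life was taken from the last two time points after i.v. dosing.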

[7] = AUC (0 to infinity) in BomTac:NMRI-Foxn1nu mouse at 35 mg/kg, iv by HPLC-MS/MS analysis; type: ADME, organism-based; conditions: in vivo
Summary of the method: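 Single i.v. dose: male Wistar rats (n=4) by 5-min infusion, female nude mice (n=3). EDTA plasma was sampled at various times and extracted with internal standard, NaOH, methanol/formic acid and acetonitrile. Analysis by LC-MS/MS (ESI+, C18, ammonium acetate pH 4.0/acetonitrile gradient). Noncompartmental parameters; AUC by trapezoidal rule.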

[8] = Volume of distribution at steady state in BomTac:NMRI-Foxn1nu mouse at 35 mg/kg, iv by HPLC-MS/MS analysis; type: ADME, organism-based; conditions: in vivo, read-out: Vdss; summary of the method: as §2
[9] = Half life in BomTac:NMRI-Foxn1nu mouse at 35 mg/kg, iv by HPLC-MS/MS analysis; type: ADME, organism-based; conditions: in vivo; summary of the method: as §2
HCT-116 [10] = test: Antitumor activity against human HCT-116 cells xenografted in BomTac:NMRI-Foxn1nu mouse assessed as T/C at 20 mg/kg, iv administered twice a week upto 6 weeks relative to control; type: functional
Summary of the method: (§3)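 Female nude mice bore s.c. HCT 116 (2×10^6 cells), NCI-H460 (1×10^6 cells) or serially transplanted CXB1 tumor pieces. At ~50–100 mm³, mice were randomized into groups of 10 and dosed i.v. (0.1 N HCl/saline) or by gavage (0.5% hydroxyethyl-cellulose) at 10 mL/kg. Calipers read thrice weekly, volume = length×width²×π/6. T/C from median volumes on the last day.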

HCT-116 [11] = test: Antitumor activity against human HCT-116 cells xenografted in BomTac:NMRI-Foxn1nu mouse assessed as T/C at 15 mg/kg, iv administered twice a week upto 6 weeks relative to control; type: functional; summary of the method: as §3
HCT-116 [12] = test: Antitumor activity against human HCT-116 cells xenografted in BomTac:NMRI-Foxn1nu mouse assessed as T/C at 25 mg/kg, po administered twice a week upto 6 weeks relative to control; type: functional; summary of the method: as §3
NCI-H460 [13] = test: Antitumor activity against human NCI-H460 cells xenografted in BomTac:NMRI-Foxn1nu mouse assessed as T/C at 70 mg/kg, po administered once a week upto 6 weeks relative to control; type: functional; summary of the method: as §3
[14] = AUC (0 to 24 hrs) in human HCT-116 cells xenografted in BomTac:NMRI-Foxn1nu mouse at 20 mg/kg, iv administered once a week upto 6 weeks by HPLC-MS/MS analysis; type: ADME, organism-based; conditions: in vivo, 1008 h
HCT-116 [15] = test: Antitumor activity against human HCT-116 cells xenografted in BomTac:NMRI-Foxn1nu mouse assessed as tumor regression at 20 mg/kg, iv administered twice a week on consecutive days; type: functional, organism-based; summary of the method: as §3
Mus musculus = test: Antitumor against human CXB1 cells xenografted in BomTac:NMRI-Foxn1nu mouse assessed as suppression in tumor growth at 15 mg/kg, iv administered once a week on consecutive days; type: functional, organism-based; conditions: CXB1 cell, in the assay text read “twice a week” for “once a week”; summary of the method: as §3
HCT-116 [16] = test: Antitumor activity against human HCT-116 cells xenografted in BomTac:NMRI-Foxn1nu mouse assessed as mitotic index in large intestine at 40 mg/kg, iv; type: functional, organism-based
Summary of the method: (§4)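 Female nude mice bore s.c. HCT 116 tumors (~200 mm³) and received a single i.v. 40 mg/kg dose or vehicle (n=3 per group per time). Tumor, small intestine and large intestine were taken at 6, 24 and 48 h. Frozen sections were stained for pSer10 histone H3 (immunoperoxidase) or by TUNEL. Positive area was calculated as % of tumor cell area; Student's t test.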

HCT-116 [17] = test: Antitumor activity against human HCT-116 cells xenografted in BomTac:NMRI-Foxn1nu mouse assessed as the number of apoptotic cells in small intestine at 40 mg/kg, iv; type: functional, organism-based; summary of the method: as §4
HCT-116 [18] = test: Antitumor activity against human HCT-116 cells xenografted in BomTac:NMRI-Foxn1nu mouse assessed as the number of apoptotic cells in large intestine at 40 mg/kg, iv; type: functional, organism-based; summary of the method: as §4
[19] = Drug uptake in human HCT-116 cells xenografted in BomTac:NMRI-Foxn1nu mouse at 35 mg/kg, iv measured after 8 hrs by HPLC-MS/MS analysis; type: ADME, organism-based, Neoplasm; conditions: tumour (HCT-116 xenograft)
Summary of the method: (§5)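 Female nude mice bearing s.c. HCT 116 xenografts (2 × 10⁶ cells), n = 3 per time point, given a single i.v. dose. Tumor, organs and EDTA plasma collected at 1, 8, 24, 48, 96 and 168 h. Tissue extracts and plasma analysed by HPLC-MS/MS. Tissue nmol/mg converted to nmol/L assuming density 1.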

[20] = Drug uptake in human HCT-116 cells xenografted in BomTac:NMRI-Foxn1nu mouse plasma at 35 mg/kg, iv measured after 1 hrs by HPLC-MS/MS analysis; type: ADME, organism-based; summary of the method: as §5

clearance [1]: 8.9 mL/min/kg | half-life [5]: 54 h | Cmax [6]: 7.1 µM | AUC(0-inf) [7]: 100 µM·h | Vd [8]: 7.6 L/kg | half-life [9]: 46 h | AUC [14]: 40 µM·h | concentration at 8 h [19]: 32 µM | concentration at 1 h [20]: 7 µM
SMILES: CC[C@@H]1C(=O)N(C)c2cnc(Nc3ccc(C(=O)N[C@H]4CC[C@H](N5CCN(CC6CC6)CC5)CC4)cc3OC)nc2N1C(C)C [VOLASERTIB]
Activity (NCI-H460 [2]): Active | Activity (NCI-H460 [3]): Active | Activity (NCI-H460 [4]): Active | T/C (HCT-116 [10]): 1% | T/C (HCT-116 [11]): 1% | T/C (HCT-116 [12]): 2% | T/C (NCI-H460 [13]): 20% | Activity (HCT-116 [15]): Active | Activity (Mus musculus): Active | Activity (HCT-116 [16]): inactive | Activity (HCT-116 [17]): inactive | Activity (HCT-116 [18]): inactive
